The source of these data is ChEMBL document CHEMBL1123284, “Structure-activity relationships for the competitive angiotensin antagonist [sarcosine,O-methyltyrosine4]angiotensin II (sarmesin)” (J Med Chem, 1986).

A word on the pA2: it is a measure of antagonist potency on a negative log scale. A lower pA2 goes with a weaker antagonist.

The structures appear in SMILES notation.

Assay [1] concerns the target T1, Angiotensin II receptor (Rattus norvegicus, UniProt P29089+P25095+P35351).
T1 sequence (P29089 whole entry): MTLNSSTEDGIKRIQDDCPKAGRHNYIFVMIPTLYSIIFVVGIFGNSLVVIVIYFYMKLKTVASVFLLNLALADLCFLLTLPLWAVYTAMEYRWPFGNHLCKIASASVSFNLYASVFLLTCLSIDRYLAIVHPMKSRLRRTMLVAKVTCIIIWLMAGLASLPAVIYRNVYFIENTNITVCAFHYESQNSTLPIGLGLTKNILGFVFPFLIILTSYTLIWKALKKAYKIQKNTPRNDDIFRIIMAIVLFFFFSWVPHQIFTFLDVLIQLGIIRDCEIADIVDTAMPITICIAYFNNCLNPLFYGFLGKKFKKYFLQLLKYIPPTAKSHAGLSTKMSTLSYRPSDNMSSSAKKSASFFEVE
T1 sequence (P25095 whole entry): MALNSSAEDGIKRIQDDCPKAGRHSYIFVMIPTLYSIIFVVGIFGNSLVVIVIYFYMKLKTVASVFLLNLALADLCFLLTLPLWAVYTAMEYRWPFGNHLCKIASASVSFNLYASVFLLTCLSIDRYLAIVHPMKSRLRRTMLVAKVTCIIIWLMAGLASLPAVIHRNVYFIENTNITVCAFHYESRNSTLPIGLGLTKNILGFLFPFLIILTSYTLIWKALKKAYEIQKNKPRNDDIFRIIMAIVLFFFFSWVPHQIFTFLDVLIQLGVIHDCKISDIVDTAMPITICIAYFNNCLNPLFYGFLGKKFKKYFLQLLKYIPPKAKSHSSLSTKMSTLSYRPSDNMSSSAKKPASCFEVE
T1 sequence (P35351 whole entry): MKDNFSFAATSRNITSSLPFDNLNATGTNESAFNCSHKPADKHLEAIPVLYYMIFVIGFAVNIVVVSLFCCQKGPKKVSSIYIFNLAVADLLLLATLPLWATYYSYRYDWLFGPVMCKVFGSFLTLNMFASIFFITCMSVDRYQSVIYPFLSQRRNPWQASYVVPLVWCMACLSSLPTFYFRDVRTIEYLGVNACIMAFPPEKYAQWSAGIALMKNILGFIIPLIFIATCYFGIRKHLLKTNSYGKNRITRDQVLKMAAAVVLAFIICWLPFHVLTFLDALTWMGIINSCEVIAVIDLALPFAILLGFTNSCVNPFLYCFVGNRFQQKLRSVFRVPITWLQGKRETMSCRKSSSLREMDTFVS
As to the kind of experiment: Angiotensin II receptor antagonist activity was tested in rat isolated uterus assay using [Asp1,Ile5]ANG II (human angiotensin II) as the standard. It is filed as functional, tissue-based. The method in brief: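 Defatted, halved uterine horns from diethylstilbestrol-primed virgin Sprague-Dawley rats (150–250 g), at 1 g tension in a 3-mL bath at pH 7.0, oxygen-gassed (150 mM NaCl, 5.6 mM KCl, 0.18 mM CaCl2, 1.8 mM NaHCO3, 1.4 mM glucose). Isotonic recording of contraction. pA2 is the negative log of the antagonist concentration that cuts the response to an EC50 dose of human ANG II down to the response to half the EC50 dose. Mean ± SEM.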

Assay [2] concerns the target T2, Angiotensin II receptor (Rattus norvegicus) (UniProt P29089+P25095+P35351). As to the kind of experiment: Angiotensin II receptor agonist activity was tested in rat isolated uterus assay using [Asp1,Ile5]ANG II (human angiotensin II) as the standard. It is filed as functional, tissue-based. The method in brief: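 Uterine horns from diethylstilbestrol-primed virgin Sprague-Dawley rats (150–250 g), defatted and halved. Each half held at 1 g tension in a 3-mL bath at pH 7.0, oxygen-gassed (150 mM NaCl, 5.6 mM KCl, 0.18 mM CaCl2, 1.8 mM NaHCO3, 1.4 mM glucose). Contractions recorded isotonically. Agonism measured by matching each response to an equivalent response to human ANG II. Mean ± SEM.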

Assay [3] deals with T2, Angiotensin II receptor (Rattus norvegicus). As to the kind of experiment: Compound was evaluated for the antagonistic activity against rat Angiotensin II receptor by using isometric bioassay system. It is filed as functional.

In the case of `CC[C@H](C)[C@H](NC(=O)[C@@H]1C[C@@H](O)CN1C(=O)[C@@H](NC(=O)[C@H](CCCN=C(N)N)NC(=O)CNC)C(C)C)C(=O)N[C@@H](Cc1c[nH]cn1)C(=O)N1CCC[C@H]1C(=O)N[C@@H](Cc1ccccc1)C(=O)O`, in assay [1], the pA2 is given as less than 5.

`CC[C@H](C)[C@H](NC(=O)[C@@H](NC(=O)[C@@H](NC(=O)[C@H](CCCN=C(N)N)NC(=O)CNC)C(C)C)[C@@H](C)O)C(=O)N[C@@H](Cc1c[nH]cn1)C(=O)N1CCC[C@H]1C(=O)N[C@@H](Cc1ccccc1)C(=O)O`: the pA2 in assay [1] is reported as less than 6.

The compound `CC[C@H](C)[C@H](NC(=O)[C@@H](NC(=O)[C@H](CCCN=C(N)N)NC(=O)CNC)C(C)C)C(=O)N[C@H](C(=O)N[C@@H](Cc1c[nH]cn1)C(=O)N1CCC[C@H]1C(=O)N[C@@H](Cc1ccccc1)C(=O)O)[C@@H](C)CC` registered a pA2 in assay [1] of less than 6.

For the compound `CC[C@H](C)[C@H](NC(=O)[C@@H]1CCCN1C(=O)[C@H](Cc1c[nH]cn1)NC(=O)[C@@H](NC(=O)[C@H](Cc1ccccc1)NC(=O)[C@@H](NC(=O)[C@H](CCCN=C(N)N)NC(=O)CNC)C(C)C)[C@@H](C)CC)C(=O)O`, in assay [2], the Activity was less than 0.1%. This compound also came in with a pA2 in assay [1] of 6.7.

For the compound `CC[C@H](C)[C@H](NC(=O)[C@@H]1CCCN1C(=O)[C@H](Cc1c[nH]cn1)NC(=O)[C@@H](NC(=O)[C@H](Cc1ccc(OC)cc1)NC(=O)[C@@H](NC(=O)[C@H](CCCN=C(N)N)NC(=O)CNC)C(C)C)[C@@H](C)CC)C(=O)O`, the Activity in assay [2] is less than 0.1%. In assay [1], the pA2 stood at 6.6.

In assay [2], `CC[C@H](C)[C@H](NC(=O)[C@H]1CCCN1C(=O)[C@H](Cc1c[nH]cn1)NC(=O)[C@@H](NC(=O)[C@@H](Cc1ccc(O)cc1)NC(=O)[C@@H](NC(=O)[C@H](CCCN=C(N)N)NC(=O)CNC)C(C)C)[C@@H](C)CC)C(=O)O` gave an Activity of less than 0.1%.

Turning to `CC[C@H](C)[C@H](NC(=O)[C@@H](Cc1ccc(O)cc1)NC(=O)[C@@H](NC(=O)[C@H](CCCN=C(N)N)NC(=O)CNC)C(C)C)C(=O)N[C@@H](Cc1c[nH]cn1)C(=O)N1CCC[C@H]1C(=O)N[C@@H](Cc1ccccc1)C(=O)O`, the pA2 in assay [1] is reported as less than 6.5.

Take `CC[C@H](C)[C@H](NC(=O)[C@@H](NC(=O)[C@@H](NC(=O)[C@H](CCCN=C(N)N)NC(=O)CNC)C(C)C)[C@H](C)O)C(=O)N[C@@H](Cc1c[nH]cn1)C(=O)N1CCC[C@@H]1C(=O)N[C@@H](Cc1ccccc1)C(=O)O`: in assay [2], the Activity came to 2%.

As to `CC[C@H](C)[C@H](NC(=O)[C@H](Cc1ccc(OC)cc1)NC(=O)[C@@H](NC(=O)[C@H](CCCN=C(N)N)NC(=O)[C@@H]1CCCN1)C(C)C)C(=O)N[C@@H](Cc1c[nH]cn1)C(=O)N1CCC[C@@H]1C(=O)N[C@@H](Cc1ccccc1)C(=O)O`, in assay [2], the Activity was 0.3%.

The compound `CC[C@H](C)[C@H](NC(=O)[C@H]1CCCN1C(=O)[C@H](Cc1c[nH]cn1)NC(=O)[C@@H](NC(=O)[C@@H](Cc1ccccc1)NC(=O)[C@@H](NC(=O)[C@H](CCCN=C(N)N)NC(=O)CNC)C(C)C)[C@@H](C)CC)C(=O)O` returned an Activity in assay [2] of less than 0.1%. In assay [1], the pA2 is given as less than 5.

Turning to `CC[C@H](C)[C@H](NC(=O)C1CCCN1C(=O)[C@H](Cc1c[nH]cn1)NC(=O)[C@@H](NC(=O)[C@H](Cc1ccc(O)cc1)NC(=O)[C@@H](NC(=O)[C@H](CCCN=C(N)N)NC(=O)CNC)C(C)C)[C@@H](C)CC)C(=O)O` (single isomer, unassigned), the Activity in assay [2] was less than 0.1%.

Consider `CC[C@H](C)[C@H](NC(=O)[C@H](Cc1ccc(OC)cc1)NC(=O)[C@@H](NC(=O)[C@H](CCCN=C(N)N)NC(=O)[C@H](C)N)C(C)C)C(=O)N[C@@H](Cc1c[nH]cn1)C(=O)N1CCC[C@H]1C(=O)N[C@@H](Cc1ccccc1)C(=O)O`, for which the pA2 in assay [1] is listed as less than 6.

For the compound `CC[C@H](C)[C@H](NC(=O)[C@H](Cc1ccc(OC)cc1)NC(=O)[C@@H](NC(=O)[C@H](CCCN=C(N)N)NC(=O)[C@H](C)N)C(C)C)C(=O)N[C@@H](Cc1c[nH]cn1)C(=O)N1CCC[C@@H]1C(=O)N[C@@H](Cc1ccccc1)C(=O)O`, the Activity in assay [2] was less than 0.1%.

For `CC[C@H](C)[C@H](NC(=O)[C@@H](Cc1ccc(O)cc1)NC(=O)[C@@H](NC(=O)[C@H](CCCN=C(N)N)NC(=O)CNC)C(C)C)C(=O)N[C@@H](Cc1c[nH]cn1)C(=O)N1CCC[C@@H]1C(=O)N[C@@H](Cc1ccccc1)C(=O)O`, the Activity in assay [2] was 2%.

On to `CCOc1ccc(C[C@H](NC(=O)[C@@H](NC(=O)[C@H](CCCN=C(N)N)NC(=O)CNC)C(C)C)C(=O)N[C@H](C(=O)N[C@@H](Cc2c[nH]cn2)C(=O)N2CCC[C@H]2C(=O)N[C@@H](Cc2ccccc2)C(=O)O)[C@@H](C)CC)cc1`, for which the Activity in assay [2] stood at 0.2%. The compound also displayed a pA2 in assay [1] of less than 6.

In the case of `CC[C@H](C)[C@H](NC(=O)[C@@H]1C[C@@H](O)CN1C(=O)[C@@H](NC(=O)[C@H](CCCN=C(N)N)NC(=O)CNC)C(C)C)C(=O)N[C@@H](Cc1c[nH]cn1)C(=O)N1CCC[C@@H]1C(=O)N[C@@H](Cc1ccccc1)C(=O)O`, the Activity in assay [2] is less than 0.1%.

In turn, `CC[C@H](C)[C@H](NC(=O)[C@H](Cc1ccccc1)NC(=O)[C@@H](NC(=O)[C@H](CCCN=C(N)N)NC(=O)CNC)C(C)C)C(=O)N[C@@H](Cc1c[nH]cn1)C(=O)N1CCC[C@H]1C(=O)N[C@@H](Cc1ccccc1)C(=O)O` yielded an Activity in assay [2] of 22%. In assay [1], this compound came in with a pA2 of 7.9.

As to `CC[C@H](C)[C@H](NC(=O)[C@@H](Cc1ccccc1)NC(=O)[C@@H](NC(=O)[C@H](CCCN=C(N)N)NC(=O)CNC)C(C)C)C(=O)N[C@@H](Cc1c[nH]cn1)C(=O)N1CCC[C@@H]1C(=O)N[C@@H](Cc1ccccc1)C(=O)O`, the Activity in assay [2] was less than 0.1%. The pA2 in assay [1] is listed as less than 5.5.

Compound `CC[C@H](C)[C@H](NC(=O)[C@H](Cc1ccc(OC)cc1)NC(=O)[C@@H](NC(=O)[C@H](CCCN=C(N)N)NC(=O)[C@@H]1CCCN1)C(C)C)C(=O)N[C@@H](Cc1c[nH]cn1)C(=O)N1CCC[C@H]1C(=O)N[C@@H](Cc1ccccc1)C(=O)O` had a pA2 in assay [1] of less than 6.

With `CC[C@H](C)[C@H](NC(=O)[C@H](Cc1ccc(OC)cc1)NC(=O)[C@@H](NC(=O)[C@H](CCCN=C(N)N)NC(=O)CNC)C(C)C)C(=O)N[C@@H](Cc1c[nH]cn1)C(=O)N1CCC[C@H]1C(=O)N[C@@H](Cc1ccccc1)C(=O)O`, the Activity is 8.1 in assay [3] and less than 0.1% in assay [2]. The compound also registered a pA2 in assay [1] of 7.5.

On to `CC[C@H](C)[C@H](NC(=O)[C@@H](NC(=O)[C@H](CCCN=C(N)N)NC(=O)CNC)C(C)C)C(=O)N[C@H](C(=O)N[C@@H](Cc1c[nH]cn1)C(=O)N1CCC[C@@H]1C(=O)N[C@@H](Cc1ccccc1)C(=O)O)[C@@H](C)CC`, for which the Activity in assay [2] was found to be 0.2%.
